# Source: the array DNA melting data of Ke et al. (doi:10.1101/2024.01.08.574731)
# Tests used:
# [1] = melting temperature; fluorescence melt of hairpins on a sequencing array, two-state fit, raised by 9.35 °C to match UV melts; conditions: sodium 0.088 M
# Summary of the method: (§1)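 Hairpins were imaged by Cy3 fluorescence on a sequenced MiSeq flow cell with annealed Cy3 and quencher oligos, in 50 mM Na-HEPES pH 8.0, 25 mM NaCl, in 2.5 °C steps up to 60 °C. Bootstrapped two-state fits of normalised signals gave melting temperature and folding enthalpy. Four replicates were combined by inverse variance, and fitted temperatures were raised by 9.35 °C to match UV melts.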
# [2] = folding enthalpy; higher = less favourable; fluorescence melt of hairpins on a sequencing array, two-state fit; conditions: sodium 0.088 M
# Summary of the method: as §1
Sequence,Tm [1] [°C],folding enthalpy [2] [kcal/mol]
GAAAGGGGAAACCTTTTC ((((.((....)).)))),34.2,-27.1
GAAAGTGGAAACACCTTC (((.(((....))).))),28.8,-9.58
GAAAGTGGAAACACTTCC (.(((((....))))).),33.7,-16.6
GAAATAGCGAAAGCTTTC (((..(((....)))))),28.6,-11.8
GAAATAGGAAACTGTTTC ((((.((....)).)))),36.1,-21.3
GAAATCACGAAAGTGTTC (((..(((....)))))),20.8,-9
GAAATCCGAAAGGACTTC (((.(((....))).))),37.6,-29.8
GAAATGGGAAACTATTTC (((((.(....).))))),33.7,-23
GAAATTGGAAACAATTTC (((((((....))))))),51.3,-35.8
GAACAACCGAAAGGTTTC (((..(((....)))))),29.3,-9.63
GAACAACGAAAGTTCTTC (((.(((....))).))),38.7,-29.8
GAACAACGAAAGTTTTTC (((.(((....))).))),31.6,-17.8
GAACAAGGAAACTCGTTC ((((.((....)).)))),27,-16.4
GAACAAGGAAACTTGTCC (.(((((....))))).),31.3,-15.4
GAACACGAAAGTGACTTC ((((((....)))..))),35.4,-20.8
GAACACGAAAGTGCCTTC ((((((....)))..))),32.9,-18.7
GAACACGAAAGTGGATTC ((((((....)))..))),39.8,-18.6
GAACACGAAAGTGTATTC ((((((....)))..))),33.6,-9.83
GAACACGAAAGTGTTTTC ((((((....)))..))),49,-15.1
GAACACGCGAAAGCGTTC (((..(((....)))))),27.9,-8.07
GAACACGGAAACATGTTC (((((.(....).))))),35.1,-28
GAACACGGAAACGTGCTC ((.((((....)))).)),43,-18.6
GAACAGGAAACTGTTC ((((((....)))))),52.9,-38.4

Sequence,Tm [1] [°C],folding enthalpy [2] [kcal/mol]
GAACATCCGAAAGGATTC (((..(((....)))))),26.3,-11.7
GAACCACGAAAGTGATTC (((.(((....))).))),43.7,-23.9
GAACCACGAAAGTGCTTC (((.(((....))).))),32.3,-17.1
GAACCCCCGAAAGGGTTC (((..(((....)))))),55,-24
GAACCCGAAAGGGAGTTC ((((((....)))..))),40,-13.7
GAACCCGAAAGGGGATTC ((((((....)))..))),42.9,-16.6
GAACCCGAAAGGGGTTTC ((((((....)))..))),46.9,-11.6
GAACCCGGAAACAGGTTC (((((.(....).))))),40,-25.9
GAACCCGGAAACGGGCTC ((.((((....)))).)),47.3,-15.4
GAACCGCGAAAGCGATTC (((.(((....))).))),47.8,-24.8
GAACCGCGAAAGCGTTC (((.(((....)))))),44,-14.2
GAACCTGGAAACAAGTTC ((((.((....)).)))),26.8,-15.9
GAACGACGAAAGTCCTTC (((.(((....))).))),31.3,-14.3
GAACGAGGAAACTCGCTC ((.((((....)))).)),38.9,-20.5
GAACGCGGAAACGCGCTC ((.((((....)))).)),50.3,-15.1
GAACGGCGAAAGCCATTC (((.(((....))).))),44.2,-16.8
GAACTACGAAAGTACTTC (((.(((....))).))),25.9,-9.53
GAACTAGGAAACCAGTTC (((((.(....).))))),33.9,-28.3
GAACTAGGAAACTAGTTC (((((((....))))))),53.8,-40.2
GAACTCCGAAAGGAATTC (((.(((....))).))),37.5,-25.9
GAACTCCGAAAGGATTC (((.(((....)))))),37.1,-17
GAACTCGAAAGAGTTC ((((((....)))))),61.6,-39.3
GAACTGCGAAAGCAATTC (((.(((....))).))),36.7,-21.7
